Measured values from article PMC8132106 (Cancer chemotherapy and pharmacology, 2019).
Read-outs that look alike come from different tables or passages of the source.

How the values were obtained:
AR + TNBC = conditions: cited from earlier work
mCRPC = conditions: compared to placebo, cited from earlier work
[1] = Noncompartmental analysis of seviteronel plasma PK in patients; type: in vivo, human
CYP2C9 = conditions: 1uM substrate over 60 min; ref unpublished data on file; cited from earlier work
CYP17 lyase = conditions: cited from earlier work
[2] = men taking 600 mg QD; cited from earlier work
CYP3A4 = conditions: 1μM substrate over 60 min; ref unpublished data on file; cited from earlier work
[3] = Previously reported noncompartmental clinical PK of seviteronel; type: in vivo, human; conditions: with BID dosing, predicted from half-lives of 6.4 to 9.2 h
[4] = cited from earlier work
CYP2C19 = conditions: 1uM substrate over 60 min; ref unpublished data on file; cited from earlier work
[5] = Population PK model of seviteronel; type: in vivo, human; conditions: for predicted accumulation: from simulated half-life 17.5 h
Summary of the method: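 Dense and sparse plasma concentrations (sparse from cycle 1 day 14, then every other cycle; LC-MS/MS; BQL excluded) were pooled; fed and fasted first doses counted as separate patients. One-, two- and three-compartment models with first-order or saturable absorption/elimination were tested, with exponential between-subject variability. Covariates tested: sex, body weight, prandial status, dexamethasone. Selection used OFV (−2LL; ΔOFV > 3.84, α = 0.05). Evaluation used a VPC with 200 simulated replicates (5th/50th/95th percentiles) and a split-off trough validation dataset.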

[6] = apparent oral inter-compartmental clearance
[7] = apparent oral total systemic clearance
[8] = apparent oral volume of distribution of the central compartment
[9] = apparent oral volume of distribution of the peripheral compartment
[10] = transit rate between compartments of the transit absorption model

In the case of `CC(=O)O[C@H]1CC[C@@]2(C)C(=CC[C@@H]3[C@@H]2CC[C@]2(C)C(c4cccnc4)=CC[C@@H]32)C1` [abiraterone acetate], the “radiographic progression-free survival (rPFS)” value (AR + TNBC; in combination with prednisone, women with AR + (> 0% by IHC) TNBC) is given as 11.2 weeks.
For `CNC(=O)c1ccc(N2C(=S)N(c3ccc(C#N)c(C(F)(F)F)c3)C(=O)C2(C)C)cc1F` [enzalutamide], the “radiographic progression-free survival (rPFS)” value (AR + TNBC; single-arm, open-label study, women with AR + (≥ 10% by IHC) TNBC) is given as 14.7 weeks, the “improvement in overall survival (OS)” value (mCRPC; post-chemotherapy) is given as 4.8 mo and the “overall reduction in risk of death” value (mCRPC; post-chemotherapy) is given as 37%. For the same compound, the “improvement in overall survival (OS)” value (mCRPC; pre-chemotherapy) was 2.4 mo and the “overall reduction in risk of death” value (mCRPC; pre-chemotherapy) was 29%.
With `CC(C)[C@](O)(c1ccc2cc(OC(F)F)c(OC(F)F)cc2c1)c1c[nH]nn1` [seviteronel] the “food effect on PK” value ([1]; Study 001, fasted vs fed) was “no statistically-significant food effect”, the “half-life longer with 48 h sampling than calculated with 0–24 h sampling” value ([1]; Study 002) was ~ 60% and the “steady-state AUCTAU higher than first-dose AUCINF” value ([1]; Study 002, QD dosing) was ~ 60%. For the same compound, the “steady-state trough levels with vs without dexamethasone” value ([1]; dexamethasone 0.5 mg daily co-administration) was “no statistically significant differences were observed”, the accumulation at steady-state ([1]; observed plasma concentrations, Fig. 1) was ~ 60% and the loss of substrate (CYP2C9) was 100%. The “selectivity for inhibition of CYP17 lyase versus hydroxylase” value (CYP17 lyase) was “tenfold”, the CMAX [2] was 4403 ± 1817 ng/mL and the loss of substrate (CYP3A4) was 57%. For the same compound, the “predicted accumulation to steady-state” value [3] was 37–68%, the DLTs ([4]; 450 mg QD) was “no reported DLTs” and the “time for drug-related adverse events to resolve to baseline” value ([4]; CRPC men treated with seviteronel) was 2–3 weeks. For the same compound, the “Grade 1 events, 600 mg QD relative to 450 mg QD” value ([4]; women) was “five times more”, the loss of substrate (CYP2C19) was 100% and the “CL/F, bootstrap mean estimate” value ([5]; 200 replicates) was 6.89 L/h. The “Ka, bootstrap mean estimate” value ([5]; 200 replicates) was 2.47 h⁻¹, the “Ktr, bootstrap mean estimate” value ([5]; 200 replicates) was 1.98 L/h and the “Q/F, bootstrap mean estimate” value ([5]; 200 replicates) was 6.99 L/h. The “V/F, bootstrap mean estimate” value ([5]; 200 replicates) was 99.97 L, the “Vp/F, bootstrap mean estimate” value ([5]; 200 replicates) was 352.6 L and the “BSV on CL/F” value ([5]; after accounting for sex effect) was 45%. The “Q/F, base model estimate” value [5, 6] was 6.99 L/h, the “Q/F, final model estimate” value [5, 6] was 6.99 L/h and the “CL/F, base model estimate” value [5, 7] was 7.15 L/h. For the same compound, the “CL/F, final model estimate” value [5, 7] was 6.69 L/h, the “V/F, base model estimate” value [5, 8] was 69.9 L and the “V/F, final model estimate” value [5, 8] was 99.97 L. The “Vp/F, base model estimate” value [5, 9] was 369 L, the “Vp/F, final model estimate” value [5, 9] was 343.4 L and the “BSV of V/F” value ([5]; before sex and body weight were included on CL/F) was 62.9%. For the same compound, the “dCLdSex, final model estimate” value ([5]; covariate effect on CL/F by Sex) was 0.5883, the “dCLdSex, bootstrap mean estimate” value ([5]; covariate effect on CL/F by Sex, 200 replicates) was 0.559 and the “dCLdWt, final model estimate” value ([5]; covariate effect on CL/F by body weight) was 0.2514. For the same compound, the “dCLdWt, bootstrap mean estimate” value ([5]; covariate effect on CL/F by body weight, 200 replicates) was 0.3595, the “Between subject variability (%CV; ω) on Ka” value ([5]; final model) was 133% and the “Between subject variability (%CV; ω) on Ktr” value ([5]; final model) was 94.9%. The “Between subject variability (%CV; ω) on Q/F” value ([5]; final model) was 51.5%, the “Between subject variability (%CV; ω) on V/F” value ([5]; final model) was 51.4% and the “Between subject variability (%CV; ω) on Vp/F” value ([5]; final model) was 35.9%. The “Between subject variability (%CV; ω) on CL/F” value ([5]; final model, sex and body weight on CL/F) was 37.4%, the “Ka, base model estimate” value ([5]; first-order absorption rate) was 1.99 h⁻¹ and the “Ka, final model estimate” value ([5]; first-order absorption rate) was 2.49 h⁻¹. The “BSV on CL/F” value ([5]; overall, before covariates) was 59.6%, the “Ktr, base model estimate” value [5, 10] was 1.99 L/h and the “Ktr, final model estimate” value [5, 10] was 1.99 L/h. For the same compound, the predicted accumulation ([5]; with BID dosing) was 164% and the predicted accumulation ([5]; with QD dosing) was 63%.
